Experimental findings from ChEMBL document CHEMBL2311383, “Discovery of piperazin-1-ylpyridazine-based potent and selective stearoyl-CoA desaturase-1 inhibitors for the treatment of obesity and metabolic syndrome” (J Med Chem, 2013) are described below.

SMILES strings stand for the structures. Calls of active or inactive are those of the source. No cut-off for these calls is given here. Where only a bound is given, the exact number is not on record here.

Data set [1] can be described thus: Metabolic stability in rat liver microsome after 30 mins by LC/MS/MS analysis. To be noted: liver microsomes, read-out: Stability. It is filed as ADME. In short, it runs like this:
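Compound incubated 30 min with rat liver microsomes; percent parent remaining by LC/MS/MS.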
(In general: Microsomes from liver hold many membrane-bound enzymes, among them those of drug oxidation.)

Data set [2] is described as follows: Apparent permeability from apical to basolateral side in human Caco2 cells. The class given is ADME, cell-based. To be noted: Caco-2. Summed up:
(§1)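 Caco-2 monolayers; apparent permeability a-to-b and b-to-a reported in 10⁻⁶ cm/s.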
For orientation: Passage across Caco-2 layers is used to estimate intestinal permeability.

Data set [3] has as its system Rattus norvegicus. Put plainly: In vivo inhibition of SCD1 in Lewis rat liver microsome at 15 mg/kg, ip administered qd for 2 days. It is filed as functional. The settings on record: 48 h, route intraperitoneal. In short, it runs like this: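 Lewis rats fed high-carbohydrate diet for one week, fasted 4 h, then dosed orally (0.1–1 mg/kg in 0.2% Tween 20/1% CMC; n = 4), killed 4 h later; ip arm 15 mg/kg once daily for two days. Liver microsomes prepared, SCD1 activity measured by tritiated water release from [9,10-3H]stearoyl-CoA. Mean ± SD of at least four rats.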

The target of data set [4] is CYP2C9 (Homo sapiens, UniProt P11712). Description: Inhibition of CYP2C9 (unknown origin) at 10 uM. The class given is ADME.
Sequence of CYP2C9 (P11712 whole entry): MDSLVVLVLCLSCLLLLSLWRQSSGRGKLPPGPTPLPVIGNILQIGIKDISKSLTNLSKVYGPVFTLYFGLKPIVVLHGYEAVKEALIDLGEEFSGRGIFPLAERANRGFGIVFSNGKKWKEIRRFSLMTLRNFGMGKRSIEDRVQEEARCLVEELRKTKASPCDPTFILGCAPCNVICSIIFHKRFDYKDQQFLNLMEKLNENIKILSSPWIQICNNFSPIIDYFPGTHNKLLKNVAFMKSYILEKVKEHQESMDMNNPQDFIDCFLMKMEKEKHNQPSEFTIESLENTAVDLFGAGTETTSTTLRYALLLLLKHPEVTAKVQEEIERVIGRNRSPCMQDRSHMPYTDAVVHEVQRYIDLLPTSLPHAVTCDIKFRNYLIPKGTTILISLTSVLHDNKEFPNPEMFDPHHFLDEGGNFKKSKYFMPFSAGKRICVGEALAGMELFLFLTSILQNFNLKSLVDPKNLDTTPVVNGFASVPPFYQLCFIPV
The nature of data set [5]: Protein binding in plasma (unknown origin). The class given is ADME, cell-free. To be noted: read-out: PPB (converted).
The target of data set [6] is T1, Acyl-CoA desaturase 1 (Mus musculus, UniProt P13516).
T1 sequence (P13516 whole entry): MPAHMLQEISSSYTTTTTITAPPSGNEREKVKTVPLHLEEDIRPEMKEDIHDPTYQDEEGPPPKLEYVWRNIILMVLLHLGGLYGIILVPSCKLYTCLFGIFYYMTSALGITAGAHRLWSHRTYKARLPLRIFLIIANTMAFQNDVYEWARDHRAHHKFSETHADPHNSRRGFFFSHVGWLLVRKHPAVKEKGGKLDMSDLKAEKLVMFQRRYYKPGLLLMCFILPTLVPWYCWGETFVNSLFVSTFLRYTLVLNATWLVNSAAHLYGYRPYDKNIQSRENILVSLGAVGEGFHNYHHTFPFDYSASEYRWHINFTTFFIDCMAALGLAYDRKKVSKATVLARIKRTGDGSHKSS
Put plainly: Inhibition of SCD1 in ICR mouse liver microsome using [9,10 3H]- stearoyl-Coenzyme A substrate assessed as decreased production of tritiated water after 20 min by scintillation counting analysis.

The target in data set [7] is CYP2D6 (Homo sapiens, UniProt P10635). Put plainly: Inhibition of CYP2D6 (unknown origin) at 10 uM. It is filed as ADME.
Sequence of CYP2D6 (P10635 whole entry): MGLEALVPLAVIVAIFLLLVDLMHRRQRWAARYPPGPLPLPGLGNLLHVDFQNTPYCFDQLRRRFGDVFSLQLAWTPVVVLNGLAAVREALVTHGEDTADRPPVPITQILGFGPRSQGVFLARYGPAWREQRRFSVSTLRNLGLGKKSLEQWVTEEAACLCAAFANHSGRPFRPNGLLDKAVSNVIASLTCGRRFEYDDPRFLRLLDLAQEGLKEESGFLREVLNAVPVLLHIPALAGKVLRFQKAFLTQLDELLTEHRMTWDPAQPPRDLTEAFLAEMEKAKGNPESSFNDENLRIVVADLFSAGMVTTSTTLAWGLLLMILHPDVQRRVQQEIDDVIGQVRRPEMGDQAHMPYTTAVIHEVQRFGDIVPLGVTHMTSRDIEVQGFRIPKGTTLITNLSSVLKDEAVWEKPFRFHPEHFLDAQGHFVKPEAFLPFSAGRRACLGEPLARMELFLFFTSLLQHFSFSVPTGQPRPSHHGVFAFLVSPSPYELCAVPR
The target of data set [8] is CYP2C19 (Homo sapiens, UniProt P33261). Put plainly: Inhibition of CYP2C19 (unknown origin) at 10 uM. It is filed as ADME.
Sequence of CYP2C19 (P33261 whole entry): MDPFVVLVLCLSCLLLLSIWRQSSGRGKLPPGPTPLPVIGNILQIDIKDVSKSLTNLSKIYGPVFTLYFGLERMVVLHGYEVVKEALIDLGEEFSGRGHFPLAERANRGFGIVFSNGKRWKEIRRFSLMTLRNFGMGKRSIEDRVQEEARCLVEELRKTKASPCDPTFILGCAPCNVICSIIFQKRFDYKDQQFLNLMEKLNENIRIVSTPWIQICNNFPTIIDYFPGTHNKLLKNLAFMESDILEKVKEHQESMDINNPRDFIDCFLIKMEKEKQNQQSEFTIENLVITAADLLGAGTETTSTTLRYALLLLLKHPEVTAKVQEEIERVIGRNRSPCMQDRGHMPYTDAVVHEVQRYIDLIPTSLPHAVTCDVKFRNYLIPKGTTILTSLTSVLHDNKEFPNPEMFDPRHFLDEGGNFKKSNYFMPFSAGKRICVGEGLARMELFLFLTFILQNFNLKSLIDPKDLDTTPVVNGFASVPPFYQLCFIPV
Data set [9] deals with CYP3A4 (Homo sapiens, UniProt P08684). Description: Inhibition of CYP3A4 (unknown origin) at 10 uM. It is filed as ADME.
Sequence of CYP3A4 (P08684 whole entry): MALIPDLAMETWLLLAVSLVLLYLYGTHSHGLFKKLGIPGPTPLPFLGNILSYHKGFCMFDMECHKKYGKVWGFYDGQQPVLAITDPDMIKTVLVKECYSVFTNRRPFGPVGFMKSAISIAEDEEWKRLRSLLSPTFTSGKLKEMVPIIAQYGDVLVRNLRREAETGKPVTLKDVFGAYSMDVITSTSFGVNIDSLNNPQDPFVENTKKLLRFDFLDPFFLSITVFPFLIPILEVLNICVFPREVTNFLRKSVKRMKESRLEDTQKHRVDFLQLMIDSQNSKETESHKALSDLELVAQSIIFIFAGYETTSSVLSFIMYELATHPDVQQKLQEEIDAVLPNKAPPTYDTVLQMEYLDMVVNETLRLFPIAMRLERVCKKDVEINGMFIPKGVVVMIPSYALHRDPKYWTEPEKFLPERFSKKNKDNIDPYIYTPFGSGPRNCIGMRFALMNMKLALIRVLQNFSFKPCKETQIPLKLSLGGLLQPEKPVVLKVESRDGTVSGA
Data set [10] in a line: Half life in Lewis rat at 3 mg/kg, iv. It is filed as ADME, organism-based. Also on record: dose 3 mg/kg, route intravenous. The settings on record: in vivo. Summed up:
(§2)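 Lewis rats, IV 3 mg/kg and PO 10 mg/kg unless otherwise stated (some at PO 5 mg/kg, IV 1 mg/kg, or IV 1/PO 2 mg/kg). At least two rats IV, three rats PO, averaged. Plasma t1/2 (h), AUC 0–∞ (μM·h), Vss (L/kg), clearance ((L/h)/kg), Cmax (μM), Tmax (h), oral bioavailability (%).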

The nature of data set [11]: Clearance in Lewis rat at 3 mg/kg, iv. It is filed as ADME, organism-based. To be noted: in vivo. More on the design: dose 3 mg/kg, route intravenous. Summed up:
as §2

The nature of data set [12]: Tmax in Lewis rat at 5 mg/kg, po. It is filed as ADME, organism-based. Also on record: dose 5 mg/kg, route oral. To be noted: in vivo. In short, it runs like this:
as §2

The nature of data set [13]: Oral bioavailability in Lewis rat at 5 mg/kg. The class given is ADME, organism-based. To be noted: in vivo. In short, it runs like this:
as §2

The nature of data set [14]: Volume of distribution at steady state in Lewis rat at 3 mg/kg, iv. It is filed as ADME, organism-based. The settings on record: in vivo, read-out: Vdss. More on the design: dose 3 mg/kg, route intravenous. In short, it runs like this:
as §2

Data set [15] can be described thus: Cmax in Lewis rat at 5 mg/kg, po. The class given is ADME, organism-based. More on the design: dose 5 mg/kg, route oral. The settings on record: in vivo. In short, it runs like this: as §2
Data set [16] has as its target Acyl-CoA 6-desaturase (Rattus norvegicus) (UniProt Q9Z122). Description: Inhibition of delta6 desaturase in Sprague-Dawley rat liver microsome using cis,cis-9,12-octadecadienoic acid substrate at 10 uM.
The target in data set [17] is Acyl-CoA (8-3)-desaturase (Rattus norvegicus) (UniProt Q920R3). Description: Inhibition of delta5 desaturase in Sprague-Dawley rat liver microsome at 10 uM. The class given is microsomes.
Sequence of Acyl-CoA (8-3)-desaturase (Rattus norvegicus) (Q920R3 whole entry, looked up): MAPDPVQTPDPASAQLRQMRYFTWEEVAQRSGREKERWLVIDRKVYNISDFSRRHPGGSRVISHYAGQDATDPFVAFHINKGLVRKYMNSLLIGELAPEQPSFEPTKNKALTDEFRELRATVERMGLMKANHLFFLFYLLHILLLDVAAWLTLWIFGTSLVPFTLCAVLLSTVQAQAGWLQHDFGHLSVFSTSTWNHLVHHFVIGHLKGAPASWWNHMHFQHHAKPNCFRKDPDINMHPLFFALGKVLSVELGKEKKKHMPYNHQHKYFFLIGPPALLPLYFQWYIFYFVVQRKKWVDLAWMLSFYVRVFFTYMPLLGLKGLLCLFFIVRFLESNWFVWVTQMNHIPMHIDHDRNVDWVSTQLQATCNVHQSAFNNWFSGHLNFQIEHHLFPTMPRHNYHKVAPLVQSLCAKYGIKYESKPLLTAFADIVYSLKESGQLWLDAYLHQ
Data set [18] in a line: Apparent permeability from basolateral to apical side in human Caco2 cells. The class given is ADME, cell-based. The settings on record: Caco-2. In short, it runs like this: as §1

Sequence of Acyl-CoA 6-desaturase (Rattus norvegicus) (Q9Z122 whole entry, looked up): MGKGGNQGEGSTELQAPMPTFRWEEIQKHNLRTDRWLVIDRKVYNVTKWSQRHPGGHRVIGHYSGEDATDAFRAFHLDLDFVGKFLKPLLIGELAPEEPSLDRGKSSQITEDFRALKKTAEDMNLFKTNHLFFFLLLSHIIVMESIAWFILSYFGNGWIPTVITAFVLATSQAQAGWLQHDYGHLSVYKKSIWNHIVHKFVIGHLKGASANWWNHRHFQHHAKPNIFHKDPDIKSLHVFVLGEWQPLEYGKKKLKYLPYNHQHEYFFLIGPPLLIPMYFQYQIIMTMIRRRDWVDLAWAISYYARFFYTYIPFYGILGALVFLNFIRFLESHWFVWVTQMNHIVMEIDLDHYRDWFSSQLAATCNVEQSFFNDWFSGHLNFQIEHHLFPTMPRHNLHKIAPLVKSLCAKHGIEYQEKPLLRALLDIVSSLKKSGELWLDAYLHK

Turning to `CC(C)CCNC(=O)c1ccc(N2CCN(C(=O)c3ccccc3C(F)(F)F)CC2)nn1`, the remaining at 0.5 h in data set [1] was 57%. Besides, in [2], the Papp A→B is 25 ×10⁻⁶ cm/s. Also, the inhibition in vivo at 15 mg/kg in data set [3] was determined as 40%. The inhibition at 10 µM in data set [4], in [7], in data set [8] and in data set [9] was below 50% in each case. Besides, the fraction unbound in data set [5] is 0.22. Also, the 50% inhibitory concentration (IC50) in data set [6] was 26 nM.
Turning to `O=C(NCCC1CC1)c1ccc(N2CCN(C(=O)c3ccccc3C(F)(F)F)CC2)nn1`, the half-life in data set [10] was 1 h. In data set [11], the clearance was 31.7 mL/min/kg. Also, the remaining at 0.5 h in data set [1] stood at 76%. In [12], the time to peak (Tmax) came to 1 h. The Papp A→B in data set [2] stood at 24 ×10⁻⁶ cm/s. In [13], this compound displayed a bioavailability of 46%. In data set [3], this compound returned an inhibition in vivo at 15 mg/kg above 60%. Besides, the Vd in data set [14] was determined as 2.2 L/kg. This compound yielded a Cmax in data set [15] of 900 nM. In addition, the IC50 in data set [6] amounted to 25 nM. In addition, the inhibition entry in [16] and in data set [17] was “inactive” throughout. Moreover, in data set [18], the basolateral-to-apical permeability (Papp B→A) was 22 ×10⁻⁶ cm/s.

What is called Papp A→B is the apparent permeability from the apical to the basolateral side of a cell layer. As a reminder, the inhibition in vivo is how much of the control response was suppressed. A high value points to a response far below the control. As a reminder, the inhibition is the percentage by which the read-out fell short of the control. As usually defined, the IC50 is the concentration that gives 50% inhibition. As usually defined, the half-life is how long it takes for the measured level to halve. A lower half-life goes with rapid decline. What is called clearance is a measure of how efficiently the substance is removed, as volume per time. Lower therefore signals inefficient removal. By Tmax is commonly meant the time at which the peak concentration occurs. The bioavailability is the share of a dose that reaches the circulation, judged against a reference dose that is usually intravenous. The term Cmax denotes the highest concentration seen after dosing. One may read the Papp B→A as how fast a substance crosses the layer from the basolateral side.
